Test results as given in ChEMBL document CHEMBL1138386, “Discovery of potent and selective PKC-theta inhibitors” (Bioorg Med Chem Lett, 2007).

What was measured:
[1] = target: T1, Protein kinase C theta type (Homo sapiens, UniProt Q04759); experiment: Inhibition of PKCtheta by FP assay
In short: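 Recombinant PKC-θ, […], in 20 mM Hepes pH 7.6 with 0.1 mM CaCl2, 10 mM MgCl2, 0.01% Chaps, TCEP, Na orthovanadate and protease inhibitor cocktail. Enzyme pre-incubated with compound dilutions for 10 min at rt. Phosphopeptide read by competition FP using fluorescein-labelled phosphopeptide tracer and anti-phosphoserine antibody in quench buffer.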

Cytochrome P450 3A4 [2] = target: T2, Cytochrome P450 3A4 (Homo sapiens, UniProt P08684); experiment: Inhibition of CYP3A4 in presence of BFC substrate; format: ADME
T-cell = experiment: Inhibition of IL2 production in […]-stimulated human CD4+ T cells; format: functional, cell-based; details: in the assay text read “anti-CD3/anti-CD28” for “anti-CD3/anti-CD8”
In short: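 Human CD4+ T cells isolated from whole blood by positive selection. Cells activated through TCR and CD28 with anti-CD3 and anti-CD28 mAbs. 50,000 cells/well exposed to compound dilutions at 0.125% DMSO final, or DMSO alone, overnight at 37 °C. Supernatant IL-2 measured by ELISA after 1:10 dilution.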

[3] = Stability in human liver microsomes; format: ADME, Microsome
Cytochrome P450 2C9 = Cytochrome P450 2C9 (Homo sapiens, UniProt P11712); experiment: Inhibition of CYP2C9; format: ADME
[4] = Permeability across Caco-2 cells from basolateral to apical side; format: ADME, cell-based; details: human, read-out: permeability
Cytochrome P450 2D6 = Cytochrome P450 2D6 (Homo sapiens, UniProt P10635); experiment: Inhibition of CYP2D6; format: ADME
Cytochrome P450 3A4 [5] = target: T2, Cytochrome P450 3A4; experiment: Inhibition of CYP3A4 in presence of BQ substrate; format: ADME
[6] = Permeability across Caco-2 cells from apical to basolateral side; format: ADME, cell-based; details: human, read-out: permeability
[7] = target: T1, Protein kinase C theta type; experiment: Inhibition of PKCtheta in presence of 50 uM ATP
[8] = target: T1, Protein kinase C theta type; experiment: Inhibition of PKCtheta in presence of 100 uM ATP

T1 sequence (Q04759 whole entry): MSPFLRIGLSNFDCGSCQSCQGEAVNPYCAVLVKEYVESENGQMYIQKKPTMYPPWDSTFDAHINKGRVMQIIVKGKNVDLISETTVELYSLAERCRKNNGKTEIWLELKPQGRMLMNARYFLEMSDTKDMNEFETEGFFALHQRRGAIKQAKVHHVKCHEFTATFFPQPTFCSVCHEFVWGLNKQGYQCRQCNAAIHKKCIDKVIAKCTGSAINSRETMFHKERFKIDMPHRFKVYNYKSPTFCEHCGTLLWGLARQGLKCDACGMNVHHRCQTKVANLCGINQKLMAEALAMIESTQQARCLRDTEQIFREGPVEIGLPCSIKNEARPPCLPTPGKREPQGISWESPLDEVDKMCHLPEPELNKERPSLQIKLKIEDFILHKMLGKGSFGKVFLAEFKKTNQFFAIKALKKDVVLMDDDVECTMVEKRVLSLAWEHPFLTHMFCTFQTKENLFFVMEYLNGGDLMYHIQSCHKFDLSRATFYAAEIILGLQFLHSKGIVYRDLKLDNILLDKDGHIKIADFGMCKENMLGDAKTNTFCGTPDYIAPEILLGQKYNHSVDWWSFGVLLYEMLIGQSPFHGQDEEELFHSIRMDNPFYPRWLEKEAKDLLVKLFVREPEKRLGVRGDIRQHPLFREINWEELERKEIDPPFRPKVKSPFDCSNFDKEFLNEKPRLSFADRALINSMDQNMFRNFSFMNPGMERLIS
Sequence of Cytochrome P450 2C9 (P11712 whole entry): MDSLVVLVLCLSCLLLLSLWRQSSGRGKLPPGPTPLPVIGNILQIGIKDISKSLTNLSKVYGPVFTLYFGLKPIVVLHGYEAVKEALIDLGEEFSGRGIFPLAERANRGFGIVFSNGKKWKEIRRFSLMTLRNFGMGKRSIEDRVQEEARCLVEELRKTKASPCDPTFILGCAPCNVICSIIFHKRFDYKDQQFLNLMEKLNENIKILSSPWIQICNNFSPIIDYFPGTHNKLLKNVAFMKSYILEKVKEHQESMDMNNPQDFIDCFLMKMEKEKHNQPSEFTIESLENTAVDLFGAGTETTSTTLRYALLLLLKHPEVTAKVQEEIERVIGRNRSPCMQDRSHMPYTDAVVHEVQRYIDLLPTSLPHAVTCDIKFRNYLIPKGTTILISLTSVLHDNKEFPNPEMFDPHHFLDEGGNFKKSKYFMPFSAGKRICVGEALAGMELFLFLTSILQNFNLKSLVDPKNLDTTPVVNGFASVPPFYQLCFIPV
Sequence of Cytochrome P450 2D6 (P10635 whole entry): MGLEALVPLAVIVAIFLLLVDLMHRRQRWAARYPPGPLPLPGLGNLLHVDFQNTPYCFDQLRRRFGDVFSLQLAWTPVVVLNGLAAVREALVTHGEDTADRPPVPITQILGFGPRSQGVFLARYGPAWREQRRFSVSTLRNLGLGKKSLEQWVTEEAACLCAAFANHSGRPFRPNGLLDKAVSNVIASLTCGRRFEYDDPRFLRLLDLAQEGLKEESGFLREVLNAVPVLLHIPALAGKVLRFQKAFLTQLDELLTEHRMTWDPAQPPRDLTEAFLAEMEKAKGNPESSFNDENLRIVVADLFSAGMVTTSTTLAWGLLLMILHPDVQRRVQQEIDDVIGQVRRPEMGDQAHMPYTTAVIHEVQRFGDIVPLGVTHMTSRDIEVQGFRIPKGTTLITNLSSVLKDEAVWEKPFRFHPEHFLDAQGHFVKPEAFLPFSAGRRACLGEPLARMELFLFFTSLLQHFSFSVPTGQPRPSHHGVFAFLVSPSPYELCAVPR
T2 sequence (P08684 whole entry): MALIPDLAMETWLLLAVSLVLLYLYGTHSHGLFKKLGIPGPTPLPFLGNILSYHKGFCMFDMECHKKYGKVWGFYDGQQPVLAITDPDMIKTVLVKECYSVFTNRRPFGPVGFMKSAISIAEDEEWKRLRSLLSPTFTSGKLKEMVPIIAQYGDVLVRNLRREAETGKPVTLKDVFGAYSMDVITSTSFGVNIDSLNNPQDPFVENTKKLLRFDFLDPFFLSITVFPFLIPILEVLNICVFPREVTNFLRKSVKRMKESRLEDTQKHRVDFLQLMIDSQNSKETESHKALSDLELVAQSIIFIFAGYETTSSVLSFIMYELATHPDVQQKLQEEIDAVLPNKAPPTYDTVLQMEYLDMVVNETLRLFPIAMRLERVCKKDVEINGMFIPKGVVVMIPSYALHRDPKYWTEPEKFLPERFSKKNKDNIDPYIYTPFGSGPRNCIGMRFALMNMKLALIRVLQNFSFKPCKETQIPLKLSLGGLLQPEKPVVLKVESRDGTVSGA

Structure (SMILES)	IC50 [1] [nM]	also measured
NCC1CCC(CNc2nc(NCc3cccc(F)c3)ncc2[N+](=O)[O-])CC1 (stereo unspecified)	83	
NCC1CCC(CNc2nc(NCc3cccc(F)c3F)ncc2[N+](=O)[O-])CC1 (stereo unspecified)	22	
Cc1cccc(CNc2ncc([N+](=O)[O-])c(NCC3CCC(CN)CC3)n2)c1C (stereo unspecified)	13	
Cc1ccc(C)c(CNc2ncc([N+](=O)[O-])c(NCC3CCC(CN)CC3)n2)c1 (stereo unspecified)	910	
NCC1CCC(CNc2nc(NCc3ccc(F)cc3)ncc2[N+](=O)[O-])CC1 (stereo unspecified)	210	
COc1ccc(CNc2ncc([N+](=O)[O-])c(NCC3CCC(CN)CC3)n2)cc1 (stereo unspecified)	12000	
NCC1CCC(CNc2nc(NCc3ccccc3C(F)F)ncc2[N+](=O)[O-])CC1 (stereo unspecified)	15	
NCC1CCC(CNc2nc(NCc3ccc(F)cc3F)ncc2[N+](=O)[O-])CC1 (stereo unspecified)	100	
NCC1CCC(CNc2nc(NC(=O)c3ccccc3Br)ncc2[N+](=O)[O-])CC1 (stereo unspecified)	2200	
NC[C@H]1CC[C@@H](CNc2nc(NCc3ccccc3Cl)ncc2[N+](=O)[O-])CC1	18	
CN(C)CC1CCC(CNc2nc(NCc3ccccc3Cl)ncc2[N+](=O)[O-])CC1 (stereo unspecified)	54	IC50 (Cytochrome P450 3A4 [2]): 1700 nM; IC50 (T-cell): 190 nM; half-life [3]: 40 min; IC50 (Cytochrome P450 2C9): 8400 nM; Papp B→A [4]: 10.2 ×10⁻⁶ cm/s; IC50 (Cytochrome P450 2D6): 1700 nM; IC50 (Cytochrome P450 3A4 [5]): 13000 nM; Papp A→B [6]: 10.6 ×10⁻⁶ cm/s
O=[N+]([O-])c1cnc(NCc2ccccc2Cl)nc1NCC1CCNCC1	90	IC50 (Cytochrome P450 3A4 [2]): 28000 nM; IC50 (T-cell): 720 nM; half-life [3]: 66 min; IC50 (Cytochrome P450 2C9): 17600 nM; Papp B→A [4]: 10.6 ×10⁻⁶ cm/s; IC50 (Cytochrome P450 2D6): > 30000 nM; IC50 (Cytochrome P450 3A4 [5]): > 30000 nM; Papp A→B [6]: 8.1 ×10⁻⁶ cm/s
NCC1CCC(CNc2nc(NCc3ccccc3SC(F)(F)F)ncc2[N+](=O)[O-])CC1 (stereo unspecified)	6	
NCC1CCC(CNc2nc(NCc3ccccc3Br)ncc2[N+](=O)[O-])CC1 (stereo unspecified)	5	
NCC1CCC(CNc2nc(NCc3ccccc3-c3ccccc3)ncc2[N+](=O)[O-])CC1 (stereo unspecified)	39	
NCC1CCC(CNc2nc(NCc3c(F)cccc3F)ncc2[N+](=O)[O-])CC1 (stereo unspecified)	42	
NCC1CCC(CNc2nc(NCc3cccc(Cl)c3Cl)ncc2[N+](=O)[O-])CC1 (stereo unspecified)	8	
NCC1CCC(CNc2nc(NCc3ccc(Cl)cc3Cl)ncc2[N+](=O)[O-])CC1 (stereo unspecified)	27	
CC(C)(Nc1ncc([N+](=O)[O-])c(NCC2CCC(CN)CC2)n1)c1ccccc1 (stereo unspecified)	2500	
C[C@H](Nc1ncc([N+](=O)[O-])c(NCC2CCC(CN)CC2)n1)c1ccccc1 (stereo partly specified)	3700	
NCC1CCCC(CNc2nc(NCc3ccccc3Cl)ncc2[N+](=O)[O-])C1 (stereo unspecified)	3	

Structure (SMILES)	IC50 [1] [nM]	also measured
NCCCCCNc1nc(NCc2ccccc2Cl)ncc1[N+](=O)[O-]	450	
NCCCCCCCNc1nc(NCc2ccccc2Cl)ncc1[N+](=O)[O-]	110	
NCC1CCC(CNc2nc(NCc3cc(Cl)ccc3Cl)ncc2[N+](=O)[O-])CC1 (stereo unspecified)	7	
Cc1c(Cl)cccc1CNc1ncc([N+](=O)[O-])c(NCC2CCC(CN)CC2)n1 (stereo unspecified)	46	
NCC1CCC(CNc2nc(N[C@H]3CCc4ccccc43)ncc2[N+](=O)[O-])CC1 (stereo partly specified)	4400	
NCC1CCC(CNc2nc(N[C@@H]3CCc4ccccc43)ncc2[N+](=O)[O-])CC1 (stereo partly specified)	460	
NCC1CCC(CNc2nc(NCc3ccccc3Cl)ncc2[N+](=O)[O-])CC1 (stereo unspecified)	46	IC50 (Cytochrome P450 3A4 [2]): 700 nM; IC50 (T-cell): 84 nM; half-life [3]: 48 min; IC50 (Cytochrome P450 2C9): 1000 nM; Papp B→A [4]: 6.9 ×10⁻⁶ cm/s; IC50 [7]: 290 nM; IC50 (Cytochrome P450 2D6): 4300 nM; IC50 (Cytochrome P450 3A4 [5]): 1400 nM; Papp A→B [6]: 4 ×10⁻⁶ cm/s; IC50 [8]: 630 nM
NCC1CCC(CNc2nc(NCc3ccc(Cl)cc3)ncc2[N+](=O)[O-])CC1 (stereo unspecified)	170	
Cc1ccccc1CCNc1ncc([N+](=O)[O-])c(NCC2CCC(CN)CC2)n1 (stereo unspecified)	180	
NCC1CCC(CNc2nc(NCCc3ccccc3F)ncc2[N+](=O)[O-])CC1 (stereo unspecified)	130	
NCC1CCC(CNc2nc(Nc3cc(Cl)cc(Cl)c3)ncc2C(F)(F)F)CC1 (stereo unspecified)	4200	
NCC1CCC(CNc2nc(Nc3cccc(Cl)c3)ncc2C(F)(F)F)CC1 (stereo unspecified)	640	
NCC1CCC(CNc2nc(NCCc3ccc(F)cc3)ncc2[N+](=O)[O-])CC1 (stereo unspecified)	77	
NCC1CCC(CNc2nc(NCc3ccccc3)ncc2[N+](=O)[O-])CC1 (stereo unspecified)	500	
NCC1CCC(CNc2nc(NC3Cc4ccccc4C3)ncc2[N+](=O)[O-])CC1 (stereo unspecified)	31	
NCC1CCC(CNc2nc(NCCc3ccccc3)ncc2[N+](=O)[O-])CC1 (stereo unspecified)	94	
NCC1CCC(CNc2nc(NCc3ccccc3C(F)(F)F)ncc2[N+](=O)[O-])CC1 (stereo unspecified)	12	
NCC1CCC(CNc2nc(NCc3ccccc3OC(F)(F)F)ncc2[N+](=O)[O-])CC1 (stereo unspecified)	18	
NCC1CCC(CNc2nc(NCCCCc3ccccc3)ncc2[N+](=O)[O-])CC1 (stereo unspecified)	90	
NCC1CCC(CNc2nc(NCCc3cccc(F)c3)ncc2[N+](=O)[O-])CC1 (stereo unspecified)	54	
NCc1ccc(CNc2nc(NCc3ccccc3Cl)ncc2[N+](=O)[O-])cc1	160	

Structure (SMILES)	IC50 [1] [nM]	also measured
NCc1cccc(CNc2nc(NCc3ccccc3Cl)ncc2[N+](=O)[O-])c1	200	
NCCCNc1nc(NCc2ccccc2Cl)ncc1[N+](=O)[O-]	> 10000	
C[C@@H](Nc1ncc([N+](=O)[O-])c(NCC2CCC(CN)CC2)n1)c1ccccc1 (stereo partly specified)	5700	
CSc1ccccc1CNc1ncc([N+](=O)[O-])c(NCC2CCC(CN)CC2)n1 (stereo unspecified)	5	IC50 (Cytochrome P450 3A4 [2]): 6900 nM; IC50 (T-cell): 140 nM; half-life [3]: 65 min; IC50 (Cytochrome P450 2C9): 1400 nM; Papp B→A [4]: 1.9 ×10⁻⁶ cm/s; IC50 (Cytochrome P450 2D6): 4700 nM; IC50 (Cytochrome P450 3A4 [5]): > 30000 nM; Papp A→B [6]: 1.6 ×10⁻⁶ cm/s
NCC1CCC(CNc2nc(Nc3cc(Cl)cc(Cl)c3)ncc2[N+](=O)[O-])CC1 (stereo unspecified)	680	
NCC1CCC(CNc2nc(NCc3cc(Cl)cc(Cl)c3)ncc2[N+](=O)[O-])CC1 (stereo unspecified)	400	
COc1cc(CNc2ncc([N+](=O)[O-])c(NCC3CCC(CN)CC3)n2)cc(OC)c1 (stereo unspecified)	1500	
COc1cccc(CNc2ncc([N+](=O)[O-])c(NCC3CCC(CN)CC3)n2)c1 (stereo unspecified)	210	
NCC1CCC(CNc2nc(NCc3ccccc3F)ncc2[N+](=O)[O-])CC1 (stereo unspecified)	48	
COc1ccccc1CNc1ncc([N+](=O)[O-])c(NCC2CCC(CN)CC2)n1 (stereo unspecified)	17	
NC[C@H]1CC[C@H](CNc2nc(NCc3ccccc3Cl)ncc2[N+](=O)[O-])CC1	29	
NCC1CCC(CNc2nc(NCc3cc(F)ccc3F)ncc2[N+](=O)[O-])CC1 (stereo unspecified)	35	
NCC1CCC(CNc2nc(Nc3cccc(Cl)c3)ncc2[N+](=O)[O-])CC1 (stereo unspecified)	60	
NCC1CCC(CNc2nc(NCc3ccccc3[N+](=O)[O-])ncc2[N+](=O)[O-])CC1 (stereo unspecified)	11	
NCC1CCC(CNc2nc(NCCCc3ccccc3)ncc2[N+](=O)[O-])CC1 (stereo unspecified)	270	
O=[N+]([O-])c1cnc(NCc2ccccc2Cl)nc1NCC1CCCCC1	> 10000	
CC(=O)NCC1CCC(CNc2nc(NCc3ccccc3Cl)ncc2[N+](=O)[O-])CC1 (stereo unspecified)	> 10000	
Cc1ccccc1CNc1ncc([N+](=O)[O-])c(NCC2CCC(CN)CC2)n1 (stereo unspecified)	34	
NCC1CCC(CNc2nc(NCc3cccc(Cl)c3)ncc2[N+](=O)[O-])CC1 (stereo unspecified)	85	
Cc1cccc(CNc2ncc([N+](=O)[O-])c(NCC3CCC(CN)CC3)n2)c1 (stereo unspecified)	39	
